RGS4 block: inhibitors of human RGS4. HEK293 M3R/RGS4 inducible, Fluo-4 calcium flux; hits give high values; triggered by carbachol at its EC20. B-score at 10 µM. actives 0.45% (n = 310,000). AID 463165;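 active means B-score, a plate-corrected calcium signal, over three deviations above library mean, with baseline fluorescence within five deviations of library mean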;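 further: RGS4 expression induced by doxycycline in cells with stable M3 receptor; B-score is computed from the integrated fluorescence ratio over baseline after carbachol; higher B-score means a larger calcium signal and so more RGS4 inhibition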
Target sequence (P49798 whole entry, looked up): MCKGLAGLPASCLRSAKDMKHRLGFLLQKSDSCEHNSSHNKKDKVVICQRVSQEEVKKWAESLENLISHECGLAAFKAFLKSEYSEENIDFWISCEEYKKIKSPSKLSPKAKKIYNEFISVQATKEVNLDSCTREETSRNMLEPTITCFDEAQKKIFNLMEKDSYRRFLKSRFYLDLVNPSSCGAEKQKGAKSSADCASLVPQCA
MrgX1 antag: human MrgX1 receptor antagonism, primary screen | actives 1.3% (n = 310,000) | AID 588676 | MRGX1-HEK293 calcium flux, Fluo-4, BAM8-22 antagonism; hits give low values | B-score at 10 µM | Q96LB2;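 active means calcium-response B-score plate-corrected more than 3 library SD below zero, starting fluorescence within 5 deviations, no agonist response on first addition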;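 further: peak minus trough fluorescence over baseline after final BAM8-22 challenge near maximal dose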
Target sequence (Q96LB2 whole entry, looked up): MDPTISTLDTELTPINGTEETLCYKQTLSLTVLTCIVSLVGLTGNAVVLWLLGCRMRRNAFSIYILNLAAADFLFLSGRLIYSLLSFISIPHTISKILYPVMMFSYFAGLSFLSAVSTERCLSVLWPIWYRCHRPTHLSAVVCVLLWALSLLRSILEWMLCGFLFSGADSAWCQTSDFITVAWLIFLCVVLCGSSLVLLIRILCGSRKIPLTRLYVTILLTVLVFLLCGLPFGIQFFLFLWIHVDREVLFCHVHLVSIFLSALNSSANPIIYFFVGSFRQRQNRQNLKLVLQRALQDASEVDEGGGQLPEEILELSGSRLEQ
MrgX1 PAM: human MrgX1 positive allosteric modulation, primary screen; Q96LB2; MrgX1-HEK293, Fluo-4 calcium flux, FDSS; hits give high values; B-score at 10 µM; actives 0.63% (n = 310,000); AID 588675;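 active means plate-corrected calcium response at least 3 library SD above typical, normal starting fluorescence, not activating the receptor alone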;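 further: compound read alongside a low EC10 to EC30 dose of BAM8-22 agonist; peak minus trough fluorescence over baseline measured at the second addition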
RGS4 pot: RGS4 potentiation or activation; HEK293 M3R/inducible RGS4, carbachol calcium flux Fluo4; hits give low values; actives 0.92% (n = 310,000); B-score at 10 µM;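 active means B-score of the integrated calcium signal more than 4 SD below the library mean, with starting fluorescence not abnormally high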;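 further: negative B-score means reduced calcium response which marks RGS4 activation or potentiation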
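Material: Inducible-RGS4 HEK293 cells carrying M3 receptor; also added: carbachol at ECmax as muscarinic agonist stimulus; incubation: compound preincubation 20 min at room temperature before agonist; signal: Fluo4-AM (2 µM) calcium-flux fluorescence, kinetic read; measure: integrated calcium ratio converted to B score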
MrgX1 ag: human MrgX1 receptor agonism, primary screen. Q96LB2. B-score at 10 µM. AID 588627. actives 0.44% (n = 310,000). MrgX1-HEK293 cells, Fluo-4 calcium fluorescence, agonist mode; hits give high values;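 active means calcium response B-score plate-corrected fluorescence ratio at least 3 library SD, with starting fluorescence B-score inside 5 SD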
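times = overnight plating, then 30 min 37 °C plus 30 min room-temperature dye loading | assay system = stable human MrgX1 HEK293 cell line | input = fifteen thousand cells per well | signal = kinetic calcium dye fluorescence, Fluo-4 NW | dosing = compound delivered in addition one of three | read-out = B-scored fluorescence response ratio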
MrgX1 allo conf: confirmation of human MrgX1 receptor positive allosteric modulators; MrgX1-HEK293, Fluo-4 calcium fluorescence, FDSS; shares compounds with MrgX1 PAM; AID 602413; activation (ratio percentage), % at 10 µM; actives 13% (n = 1,200);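 active means ratio at least 3 SD above the weak peptide control, stable starting fluorescence, no direct agonism earlier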;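 further: compound followed by low BAM8-22 agonist challenge near EC20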
MrgX1 antag conf: confirmation of human MrgX1 receptor antagonists | shares compounds with MrgX1 antag | MrgX1-HEK293, BAM8-22 calcium flux, Fluo-4; hits give low values | remaining BAM8-22 calcium response % of control (hits give low values), % at 10 µM | actives 19% (n = 2,300) | AID 602420;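 active means remaining agonist calcium response no higher than 100% minus 3 SD of agonist-only control wells, with starting fluorescence near control levels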;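 further: agonist BAM8-22 given at a near maximal EC90 to ECmax level; peak minus minimum fluorescence divided by baseline after agonist addition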
HEK293 Ca flux: counter-screen for MrgX1 antagonists: effect in parental HEK293 cells. shares compounds with MrgX1 antag. Fluo-4 calcium fluorescence, FDSS. fluorescence ratio F(max-min)/F0 at 10 µM. actives 2% (n = 4,000);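 active means duplicate-averaged calcium fluorescence ratio at least three times the standard deviation of buffer wells, a nonspecific response in parental cells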
HEK293 Ca counter: MrgX1 allosteric activator counter-screen hit in parental HEK293 cells | shares compounds with MrgX1 antag | fluorescence ratio F(max-min)/F0 at 10 µM | actives 0.4% (n = 4,000) | AID 624114 | parental HEK293 calcium flux, Fluo-4 fluorescence ratio; hits give high values;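 active means calcium fluorescence ratio, averaged over duplicates, at least 3 SD of the buffer-well ratio, meaning a nonspecific response in receptor-free cells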;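 further: untransfected parental HEK293 lacking MrgX1 used as counterscreen for MrgX1 allosteric activators; fluorescence change taken during the second addition on a kinetic imager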
HEK293 Ca cntr2: MrgX1 activator counter-screen hit in parental HEK293 cells; shares compounds with MrgX1 antag; Fluo-4 calcium fluorescence (FDSS); hits give high values; actives 8.7% (n = 4,000); fluorescence ratio F(max-min)/F0 at 10 µM;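 active means calcium fluorescence ratio at least three times the spread of buffer wells, meaning a non-specific response in parental cells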
* marks the source's active call; other numbers are inactive results; i = inactive; / = no result given. A selection: hits, their analogues and other compounds. The true share with any hit is near 3.5%.

SMILES | RGS4 block | MrgX1 antag | MrgX1 PAM | RGS4 pot | MrgX1 ag | MrgX1 allo conf | HEK293 Ca flux | HEK293 Ca counter | HEK293 Ca cntr2 | others
O=C(Nc1ccc2oc(-c3cccc4ccccc34)nc2c1)c1ncn[nH]1 | i | i | i | i | i | / | / | / | /
CC(C)CC(=O)Nc1c2c(nn1-c1cccc(Cl)c1)CS(=O)C2 (stereo not given) | i | i | i | i | i | / | / | / | /
CCNc1nc(Sc2ccc(C)cc2)cc(C(F)(F)F)n1 | i | i | 6.8* | i | i | 15%* | i | i | i
C=CCSc1nc2ccccc2c(=O)n1C1CCOC(C)(C)C1 (stereo not given) | i | i | 11* | i | i | i | i | i | i
Nc1nc(Cl)cc(Sc2ccc(F)cc2)n1 | i | i | 6.7* | i | i | i | i | i | i
COc1ccc(C(C2C(=O)CC(C)(C)CC2=O)C2C(=O)CC(C)(C)CC2=O)cc1 | i | i | i | i | i | / | / | / | /
CN(C(=O)Cn1nnc(-c2cccnc2)n1)C1CCCCC1 | i | i | i | i | i | / | / | / | /
CCN1CCc2c(OCc3ccccc3)cccc2C1=O | i | i | 11* | i | i | i | i | i | i
CSCC[C@H](NC(=O)N1CCn2c1nc1ccccc12)C(=O)N1CCCCC1 | i | i | 10* | i | i | i | i | i | i
CC(C)c1ccc(-c2csc3ncnc(N4CCN(C)CC4)c23)cc1 | i | i | 7.3* | i | i | i | i | i | i
CCNC(=O)OCC12CC3CC(CC(C3)C1)C2 | i | i | 9.8* | i | i | i | i | i | i
CCN(CC(=O)Nc1c(F)cccc1F)C(=O)Cc1csc(-c2ccccc2)n1 | i | i | 7.5* | i | i | i | i | i | i
COc1ccccc1C(=O)Nc1ccnn1C1CCN(CC2CC=CCC2)CC1 (stereo not given) | i | i | i | i | i | / | / | / | /
COc1ccccc1CNc1ncccn1 | i | i | i | i | i | / | / | / | /
CC(=O)Nc1ccc(S(=O)(=O)NCc2ccc(C(=O)N3CCOCC3)cc2)cc1 | i | i | 7.4* | i | i | i | i | i | i
O=C(NCc1ccco1)/C(=C/c1ccc(Br)cc1)NC(=O)c1ccco1 | i | i | i | i | i | / | / | / | /
S=C(NCc1cccnc1)Nc1ccc(Oc2ccccc2)cc1 | i | i | i | i | i | / | / | / | /
Cc1ccc(N(CC(=O)Nc2ccc(Br)c(C)c2)S(=O)(=O)c2c(C)[nH]c(=O)[nH]c2=O)cc1 | i | i | 8.3* | i | i | i | i | i | i
Cc1cc(C(=O)OC(C)C(=O)N2CCc3ccccc32)ccc1[N+](=O)[O-] (stereo not given) | i | i | i | i | i | / | / | / | /
CC12COC3(C(=O)Nc4ccc(Cl)cc4)CC1CCC32C (stereo not given) | i | i | 31* | i | i | 8.2%* | i | i | i
Nc1nc(Nc2ccccc2Br)nc(C(F)(F)F)n1 | i | i | 9.1* | i | i | i | i | i | i
COc1ccccc1CNC(=O)CCNS(=O)(=O)c1ccc2[nH]c(=O)oc2c1 | i | i | i | i | i | / | / | / | /
CC(=O)c1cc2c(cc1NC(=O)CN1CCCCC1C)OCO2 (stereo not given) | i | i | 11* | i | i | i | i | i | i
Cc1ccc(Nc2cc(C)c3ccc(O)cc3n2)cc1C | i | i | 10* | i | i | i | i | i | i
CCCCC1(C)NC(=O)c2c(C)sc(C(=O)OCC)c2N1 (stereo not given) | i | i | 8.3* | i | i | i | i | i | i
SMILES | RGS4 block | MrgX1 antag | MrgX1 PAM | RGS4 pot | MrgX1 ag | MrgX1 allo conf | HEK293 Ca flux | HEK293 Ca counter | HEK293 Ca cntr2 | others
CCOc1ccc(CNC(=S)Nc2ccccc2)cc1Cl | i | i | i | i | i | / | / | / | /
CC(C)(C)c1nnc(NC(=O)CCS(=O)(=O)c2ccccc2)s1 | i | i | 43* | i | i | i | i | i | i
COc1ccc(CC(=O)Nc2cccc(-c3ccc4nncn4n3)c2)cc1OC | i | i | i | i | i | / | / | / | /
Cc1ccc(OCc2cc(C(=O)NC(C)Cc3cccc(C)n3)no2)cn1 (stereo not given) | i | i | i | i | i | / | / | / | /
CCOc1cc(/C=C2\C(=N)N3N=C(CC)SC3=NC2=O)ccc1OCCOc1ccc(NC(C)=O)cc1 | i | i | i | i | i | / | / | / | /
COC1Cc2ccccc2N(C(=O)N2CCN(CCO)CC2)c2ccccc21 (stereo not given) | i | i | 16* | i | i | i | i | i | i
COc1cc(-c2nc(C(=O)NCC3CCCO3)cc3c2[nH]c2ccccc23)cc(OC)c1OC (stereo not given) | i | i | i | i | i | / | / | / | /
CCN1CCN(CCC(=O)Nc2ccc(F)c(F)c2)CC1 | i | i | i | i | i | / | / | / | /
Cc1oc2ccc(O)cc2c1C(=O)c1ccc(F)cc1 | i | i | 6.8* | i | i | i | i | i | i
COc1cc(-c2nnn(CC(=O)NC3CCS(=O)(=O)C3)n2)ccc1OCc1ccccc1 (stereo not given) | i | i | i | i | i | / | / | / | /
CC12COC3(C(=O)Nc4nccs4)CC1CCC32C (stereo not given) | i | i | i | i | i | / | / | / | /
CCN(CC)S(=O)(=O)c1ccc(N2CCCC2)c(C(=O)OCC(=O)Nc2cc(C)on2)c1 | i | i | i | i | i | / | / | / | /
CCn1c(/C=C/c2ccc(F)cc2)nc2ccccc2c1=O | i | i | i | i | i | / | / | / | /
O=C(CN(CCc1ccccc1)S(=O)(=O)c1ccc(Br)cc1)N/N=C/c1ccc2c(c1)OCO2 | i | i | i | i | i | / | / | / | /
